Consider 3 compounds from publication PMC4750707 (Antimicrobial Agents and Chemotherapy, 2016).

Broadly, the IC50 is the midpoint of a concentration-inhibition curve. For orientation: MIC means the least concentration at which growth counts as inhibited.

The target in assay [1] is T1, E. coli PBP3 (Escherichia coli, UniProt P0AD68).
T1 sequence (P0AD68 1-588): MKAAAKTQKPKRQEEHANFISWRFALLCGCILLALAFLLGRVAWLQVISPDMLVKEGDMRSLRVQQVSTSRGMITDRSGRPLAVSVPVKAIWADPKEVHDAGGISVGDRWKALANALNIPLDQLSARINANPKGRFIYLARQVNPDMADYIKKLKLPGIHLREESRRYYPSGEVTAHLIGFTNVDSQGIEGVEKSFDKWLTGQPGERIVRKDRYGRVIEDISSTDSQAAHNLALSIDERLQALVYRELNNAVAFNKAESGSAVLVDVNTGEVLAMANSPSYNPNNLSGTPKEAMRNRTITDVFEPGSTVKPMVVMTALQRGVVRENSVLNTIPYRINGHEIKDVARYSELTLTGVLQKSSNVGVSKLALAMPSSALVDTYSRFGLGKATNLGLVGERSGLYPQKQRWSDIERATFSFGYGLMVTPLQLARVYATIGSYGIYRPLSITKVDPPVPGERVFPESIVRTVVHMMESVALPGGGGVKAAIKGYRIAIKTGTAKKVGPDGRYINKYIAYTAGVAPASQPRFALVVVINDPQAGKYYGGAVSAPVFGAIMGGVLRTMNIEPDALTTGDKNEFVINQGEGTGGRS
As to the kind of experiment: PBP competition assay with Bocillin FL. Type of assay: binding. A digest of the protocol: (§1)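 E. coli K-12 or P. aeruginosa 1771 grown in BHI at 35°C to A600 ~1.5. Cells in 50 mM phosphate pH 7.0 were French-pressed; membranes pelleted at 150,000 × g. Membranes (10–20 μg protein) were pre-incubated with test compound 10 min at 30°C, then Bocillin FL (100 μM final) 20 min. SDS-PAGE, fluorescence scan. IC50 in μg/ml from ≥8 concentrations versus no-drug control.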

The target in assay [2] is T2, P. aeruginosa PBP2 (Pseudomonas aeruginosa, UniProt Q9X6V3).
T2 sequence (Q9X6V3 1-646): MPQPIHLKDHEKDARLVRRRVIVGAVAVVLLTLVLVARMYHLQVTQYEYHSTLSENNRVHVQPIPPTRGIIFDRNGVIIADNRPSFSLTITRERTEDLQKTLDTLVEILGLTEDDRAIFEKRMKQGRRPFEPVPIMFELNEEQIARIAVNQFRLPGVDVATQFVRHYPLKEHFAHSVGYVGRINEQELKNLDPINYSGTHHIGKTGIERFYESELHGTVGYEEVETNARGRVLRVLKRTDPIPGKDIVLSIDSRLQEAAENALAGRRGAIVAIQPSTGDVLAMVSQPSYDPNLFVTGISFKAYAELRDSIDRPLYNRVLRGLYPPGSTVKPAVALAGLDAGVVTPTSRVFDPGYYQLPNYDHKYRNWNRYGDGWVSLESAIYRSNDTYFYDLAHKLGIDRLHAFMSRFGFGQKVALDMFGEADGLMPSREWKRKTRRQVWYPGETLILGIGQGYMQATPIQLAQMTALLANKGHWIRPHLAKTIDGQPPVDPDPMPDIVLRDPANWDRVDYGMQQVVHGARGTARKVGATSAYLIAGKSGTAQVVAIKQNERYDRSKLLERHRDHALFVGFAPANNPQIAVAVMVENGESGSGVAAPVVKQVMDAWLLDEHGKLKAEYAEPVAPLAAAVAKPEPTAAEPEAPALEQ
As to the kind of experiment: PBP competition assay with Bocillin FL. Type of assay: binding. A digest of the protocol:
as §1

For assay [3], the system named is E. coli. As to the kind of experiment: Broth microdilution MIC. Type of assay: cell-based. Conditions: Escherichia coli. A digest of the protocol: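 MICs by CLSI broth microdilution in cation-adjusted Mueller-Hinton broth. Strains grown in BHI broth at 35°C: E. coli K-12, P. aeruginosa 1771 and S. aureus ATCC 29213. H. influenzae Rd grown in BHI with Haemophilus test medium supplement (hemin and β-NAD, 15 μg/ml each).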
On the technique in general: Broth dilution looks for growth in wells or tubes with falling amounts of substance.

Assay [4] addresses T3, E. coli PBP1b (Escherichia coli, UniProt P02919).
T3 sequence (P02919 1-844): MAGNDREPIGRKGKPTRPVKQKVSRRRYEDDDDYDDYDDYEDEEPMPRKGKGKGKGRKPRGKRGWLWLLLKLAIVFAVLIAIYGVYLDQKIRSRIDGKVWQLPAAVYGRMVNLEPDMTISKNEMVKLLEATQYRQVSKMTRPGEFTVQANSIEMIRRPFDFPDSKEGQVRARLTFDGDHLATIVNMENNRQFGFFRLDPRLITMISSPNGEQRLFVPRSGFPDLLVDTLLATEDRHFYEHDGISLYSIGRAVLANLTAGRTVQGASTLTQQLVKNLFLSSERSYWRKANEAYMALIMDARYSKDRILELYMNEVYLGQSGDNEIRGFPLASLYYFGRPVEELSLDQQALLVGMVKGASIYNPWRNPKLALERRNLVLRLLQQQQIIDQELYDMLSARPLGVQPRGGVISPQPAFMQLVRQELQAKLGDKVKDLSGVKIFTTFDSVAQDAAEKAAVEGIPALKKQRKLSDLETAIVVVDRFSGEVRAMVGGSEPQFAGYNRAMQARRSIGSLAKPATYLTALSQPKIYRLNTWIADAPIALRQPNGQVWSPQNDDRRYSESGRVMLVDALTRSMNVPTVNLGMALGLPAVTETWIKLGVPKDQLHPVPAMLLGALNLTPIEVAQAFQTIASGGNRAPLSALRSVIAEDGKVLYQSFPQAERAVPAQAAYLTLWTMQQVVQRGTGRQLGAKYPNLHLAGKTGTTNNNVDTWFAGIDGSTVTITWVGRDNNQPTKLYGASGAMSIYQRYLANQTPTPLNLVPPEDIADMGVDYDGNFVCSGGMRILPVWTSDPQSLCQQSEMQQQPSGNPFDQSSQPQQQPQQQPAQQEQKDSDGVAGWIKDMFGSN
As to the kind of experiment: PBP competition assay with Bocillin FL. The assay is classed as binding. A digest of the protocol:
as §1

In assay [5] the target is E. coli PBP4 (Escherichia coli, UniProt P24228). As to the kind of experiment: PBP competition assay with Bocillin FL. The assay is classed as binding. The gist of the method:
as §1

In brackets after ≈: the same amount, converted by molar mass.

Take `NC(=O)[C@@H]1CC[C@@H]2CN1C(=O)N2OS(=O)(=O)O` [AVI, avibactam]: the half-maximal inhibitory concentration (IC50) in assay [1] is above 49 µM; in assay [2], 4.15 µM; in assay [4], above 49 µM; in assay [5] it was above 49 µM. The compound also registered an MIC in assay [3] of 8 µg/mL (≈ 30.2 µM).
`CC(C)(O/N=C(\C(=O)N[C@@H]1C(=O)N2C(C(=O)[O-])=C(C[n+]3ccccc3)CS[C@H]12)c1csc(N)n1)C(=O)O` [CAZ, ceftazidime]: the half-inhibitory concentration (IC50) was 0.366 µM in assay [1], above 45.7 µM in assay [2], 14.6 µM in assay [4] and above 45.7 µM in assay [5]. Besides, the lowest concentration to inhibit growth in assay [3] (MIC) was 0.5 µg/mL (≈ 0.915 µM).
As for `CC1(C)S[C@@H]2[C@H](/N=C/N3CCCCCC3)C(=O)N2[C@H]1C(=O)O` [MEC, amdinocillin], the IC50 in assay [1] was above 39.9 µM; in assay [2], 0.645 µM; in assay [4] it was above 39.9 µM; in assay [5], above 39.9 µM. The minimum inhibitory concentration (MIC) in assay [3] fell in the range of 0.06 to 0.1 µg/mL (≈ 0.184 to 0.307 µM).
